Assay results as given in ChEMBL document CHEMBL1128222, “Novel inhibitors for multidrug resistance: 1,3,5-triazacycloheptanes” (J Med Chem, 1995).

Columns and labels:
P388/ADR [1] = assay: In vitro relative vinblastin uptake into P388/ADR (murine leukemia/multidrug resistant) cells following 10 uM treatment.; assay type: functional, Mus musculus
Summary of the method: (§1)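 10^6 P388/S or P388/ADR cells in 1 mL of 20 mM Hepes-buffered medium, pH 7.4. They are incubated with 4.6 kBq [3H]vinblastine with or without 10 μM compound (DMSO final 1%) at 37 °C for 30 min. Cells are then chilled, pelleted at 2 °C and washed twice in cold PBS. They are solubilized in NaOH and counted. The value is uptake relative to untreated cells.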

P388/S [2] = assay: In vitro relative vinblastin uptake into P388/s (murine leukemia) cells following 10 uM treatment.; assay type: functional, Mus musculus; summary of the method: as §1
Mus musculus [3] = assay: In vivo evaluation for the inhibitory activity against drug sensitive P388 cells (P388/S) cells bearing mice at dose 0.2 mg/kg; assay type: functional
Summary of the method: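 Mice were implanted with 1 × 10^6 P388/S cells on day 0 and given VBL by i.p. injection on days 1-4 and 6-8. Survival days (average ± SD) and ILS (%) were compared with the untreated group, with P < 0.05 by Student's t-test or Welch-corrected two-sample test.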

Mus musculus [4] = assay: Evaluation of ILS percentage of mice upon intraperitoneal injection of VBL at a concentration of 0.2 mg/kg; assay type: functional; conditions: ip
Summary of the method: (§2)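 Female CD2F1 mice, 5 per group, were inoculated i.p. with 1.0 × 10^6 P388/ADR cells on day 0. VBL was given by i.p. injection and/or the test agent orally on days 1-4 and 6-8. Read-out was survival days (average ± SD) and ILS (%) against the untreated group, with P < 0.05 by Student's t-test or a two-sample test with Welch's correction.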

Mus musculus [5] = assay: Evaluation of Survival of mice upon intraperitoneal injection of VBL at a concentration of 0.2 mg/kg; assay type: functional; conditions: ip; summary of the method: as §2
Mus musculus [6] = assay: In vivo evaluation for the inhibitory activity against drug sensitive P388 cells (P388/S) cells bearing mice at a concentration of 0.2 mg/kg
Mus musculus [7] = assay: Evaluation of ILS percentage of mice upon oral administration on days 1-4 and 6-8 at a concentration of 40 mg/kg; assay type: functional; summary of the method: as §2
Mus musculus [8] = assay: Evaluation of Survival of mice upon oral administration on days 1-4 and 6-8 at a concentration of 40 mg/kg; assay type: functional; summary of the method: as §2
P388/S [9] = assay: Inhibitory activity against drug sensitive P388 cells (P388/S) cells in presence of mitomycin C; assay type: functional, cell-based; conditions: Mus musculus
Summary of the method: (§3)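 P388/S or P388/ADR cells at 10^5 cells/mL in RPMI-1640/10% FCS medium. They receive graded adriamycin, mitomycin C or cisplatin, alone or together with 2.5 μM modulator, for 48 h (DMSO final 0.25%). Growth is read by MTT and the antitumor-drug IC50 is reported.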

Mus musculus [10] = assay: Evaluation of Survival of mice upon intraperitoneal injection of VBL and/or oral administration on days 1-4 and 6-8 at a concentration of 20 mg/kg; assay type: functional; summary of the method: as §2
P388/ADR [11] = assay: Relative increase in inhibitory activity against multidrug resistant P388 cells (P388/ADR) cells at a concentration of 1.0 uM in presence of vinblastine; assay type: functional, Mus musculus
Summary of the method: (§4)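 Same 48 h MTT growth assay in P388/S or P388/ADR cells at 10^5 cells/mL. Vinblastine IC50 is found alone and with modulator at 1.0, 2.5 or 5.0 μM. The value is the relative increase in vinblastine growth-inhibitory effect, taken as the fold change in IC50 from the combined treatment.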

P388/S [12] = assay: In vitro evaluation for the inhibitory activity against drug sensitive P388 cells (P388/S) cells at a concentration of 0 uM; assay type: functional, cell-based; conditions: Mus musculus
Summary of the method: (§5)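 P388/S and P388/ADR murine leukemia cells are maintained by weekly intraperitoneal passage in female CDF1 mice. For the assay they are seeded at 10^5 cells/mL in RPMI-1640 with 10% FCS, 20 μM β-mercaptoethanol and 100 μg/mL kanamycin. Vinblastine is given with or without modulator (0–5.0 μM; DMSO final 0.25%) for 48 h. Growth is read by MTT and vinblastine IC50 is reported.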

P388/S [13] = assay: Inhibitory activity against drug sensitive P388 cells (P388/S) cells in presence of adriamycin; assay type: functional, cell-based; conditions: Mus musculus; summary of the method: as §3
P388/ADR [14] = assay: Inhibitory activity against multidrug resistant P388 cells (P388/ADR) cells at a concentration of 2.5 uM in presence of mitomycin C; conditions: Mus musculus
P388/ADR [15] = assay: Inhibitory activity against multidrug resistant P388 cells (P388/ADR) cells at a concentration of 2.5 uM in presence of cisplatin; conditions: Mus musculus
P388/ADR [16] = assay: In vitro for the inhibitory activity against multidrug resistant P388 cells (P388/ADR) cells at a concentration of 0 uM; assay type: functional, cell-based; conditions: Mus musculus; summary of the method: as §5
Mus musculus [17] = assay: Evaluation of Survival of mice intraperitoneal injection of VBL and/or oral administration on days 1-4 and 6-8 at a concentration of 40 mg/kg in mice; assay type: functional; summary of the method: as §2
P388/S [18] = assay: In vitro evaluation for the inhibitory activity against drug sensitive P388 cells (P388/S) cells at a concentration of 5.0 uM; assay type: functional, cell-based; conditions: Mus musculus; summary of the method: as §5
Mus musculus [19] = assay: Evaluation of ILS percentage of mice upon intraperitoneal injection of VBL and/or oral administration on days 1-4 and 6-8 at a concentration of 10 mg/kg; assay type: functional; summary of the method: as §2
Mus musculus [20] = assay: Evaluation of ILS percentage of mice upon intraperitoneal injection of VBL / oral administration on days 1-4 and 6-8 at a concentration of 20 mg/kg; assay type: functional; summary of the method: as §2
P388/ADR [21] = assay: Relative increase in inhibitory activity against multidrug resistant P388 cells (P388/ADR) cells at a concentration of 5.0 uM in presence of vinblastine; assay type: functional, Mus musculus; summary of the method: as §4
P388/ADR [22] = assay: In vitro for the inhibitory activity against multidrug resistant P388 cells (P388/ADR) cells at a concentration of 2.5 uM; assay type: functional, cell-based; conditions: Mus musculus; summary of the method: as §5
P388/S [23] = assay: In vitro evaluation for the inhibitory activity against drug sensitive P388 cells (P388/S) cells at a concentration of 2.5 uM; assay type: functional, cell-based; conditions: Mus musculus; summary of the method: as §5
Mus musculus [24] = assay: Evaluation of ILS percentage of mice upon intraperitoneal injection of VBL / oral administration on days 1-4 and 6-8 at a concentration of 40 mg/kg; assay type: functional; summary of the method: as §2
P388/ADR [25] = assay: In vitro for the inhibitory activity against multidrug resistant P388 cells (P388/ADR) cells at a concentration of 5 uM; assay type: functional, cell-based; conditions: Mus musculus; summary of the method: as §5
P388/ADR [26] = assay: Inhibitory activity against multidrug resistant P388 cells (P388/ADR) cells at a concentration of 2.5 uM in presence of adriamycin; conditions: Mus musculus
P388/S [27] = assay: Inhibitory activity against drug sensitive P388 cells (P388/S) cells in presence of cisplatin; assay type: functional, cell-based; conditions: Mus musculus; summary of the method: as §3
P388/S [28] = assay: Relative increase in inhibitory activity against drug sensitive P388 cells (P388/S) cells at a concentration of 1.0 uM in presence of vinblastine; assay type: functional, Mus musculus; summary of the method: as §4
P388/ADR [29] = assay: In vitro for the inhibitory activity against multidrug resistant P388 cells (P388/ADR) cells at a concentration of 1.0 uM; assay type: functional, cell-based; conditions: Mus musculus; summary of the method: as §5
P388/ADR [30] = assay: Relative increase in inhibitory activity against multidrug resistant P388 cells (P388/ADR) cells at a concentration of 2.5 uM in presence of vinblastine; assay type: functional, Mus musculus; summary of the method: as §4
P388/S [31] = assay: In vitro evaluation for the inhibitory activity against drug sensitive P388 cells (P388/S) cells at a concentration of 1.0 uM; assay type: functional, cell-based; conditions: Mus musculus; summary of the method: as §5
P388/S [32] = assay: Relative increase in inhibitory activity against drug sensitive P388 cells (P388/S) cells at a concentration of 2.5 uM in presence of vinblastine; assay type: functional, Mus musculus; summary of the method: as §4
Mus musculus [33] = assay: Evaluation of Survival of mice upon intraperitoneal injection of VBL and/or oral administration on days 1-4 and 6-8 at a concentration of 10 mg/kg; assay type: functional; summary of the method: as §2
P388/S [34] = assay: Relative increase in inhibitory activity against drug sensitive P388 cells (P388/S) cells at a concentration of 5.0 uM in presence of vinblastine; assay type: functional, Mus musculus; summary of the method: as §4

SMILES: O=C1NC(=O)N(Cc2cccc(Cl)c2)CCCN1Cc1cccc(Cl)c1
- Relative uptake (P388/ADR [1]): 2.62
- Relative uptake (P388/S [2]): 1.12

SMILES: O=C1NC(=O)N(Cc2ccc(Cl)cc2)CCN1Cc1ccc(Cl)cc1
- Relative uptake (P388/ADR [1]): 3.44
- Relative uptake (P388/S [2]): 1.22

SMILES: CC[C@]1(O)C[C@@H]2CN(CCc3c([nH]c4ccccc34)[C@@](C(=O)OC)(c3cc4c(cc3OC)N(C)[C@H]3[C@@](O)(C(=O)OC)[C@H](OC(C)=O)[C@]5(CC)C=CCN6CC[C@]43[C@@H]65)C2)C1 [VINBLASTINE]
- Survival days (Mus musculus [3]): 15.5
- ILS at 0.2 mg/kg (Mus musculus [4]): 89%
- ILS at 0.2 mg/kg (Mus musculus [5]): 14.6%
- Survival days (Mus musculus [6]): 15.5

SMILES: O=C1NC(=S)N(Cc2cccc(Cl)c2)CCN1Cc1cccc(Cl)c1
- Relative uptake (P388/ADR [1]): 6.14
- Relative uptake (P388/S [2]): 1.26

SMILES: COc1ccc(CN2CCN(Cc3ccc(OC)c(OC)c3)C(=S)NC2=O)cc1OC
- Relative uptake (P388/ADR [1]): 2.36
- Relative uptake (P388/S [2]): 1.14

SMILES: CSC1=NC(=O)N(Cc2ccc(Cl)cc2)CCN1Cc1ccc(Cl)cc1
- ILS at 40 mg/kg (Mus musculus [7]): 4.2%
- Relative uptake (P388/ADR [1]): 6.87
- Relative uptake (P388/S [2]): 1.28
- Survival days (Mus musculus [8]): 10

SMILES: Clc1ccc(CNCCNCc2ccc(Cl)cc2)cc1
- Relative uptake (P388/ADR [1]): 2.62
- Relative uptake (P388/S [2]): 1.04

SMILES: CC[C@]1(O)C[C@H]2CN(CCc3c([nH]c4ccccc34)[C@@](C(=O)OC)(c3cc4c(cc3OC)N(C)[C@H]3[C@@](O)(C(=O)OC)[C@H](OC(C)=O)[C@]5(CC)C=CCN6CC[C@]43[C@@H]65)C2)C1.CSC1=NC(=O)N(Cc2ccc(Cl)cc2)CCN1Cc1ccc(Cl)cc1
- IC50 (P388/S [9]): 0.044 µM
- Survival days (Mus musculus [10]): 13.2
- Relative activity (P388/ADR [11]): 3.2
- IC50 (P388/S [12]): 0.0017 µM
- IC50 (P388/S [13]): 0.013 µM
- IC50 (P388/ADR [14]): 0.264 µM
- IC50 (P388/ADR [15]): 0.051 µM
- IC50 (P388/ADR [16]): 0.07 µM
- Survival days (Mus musculus [17]): 14
- IC50 (P388/S [18]): 0.0004 µM
- ILS at 10 mg/kg (Mus musculus [19]): 20.8%
- ILS at 20 mg/kg (Mus musculus [20]): 37.5%
- Relative activity (P388/ADR [21]): 23
- IC50 (P388/ADR [22]): 0.0062 µM
- IC50 (P388/S [23]): 0.0007 µM
- ILS at 40 mg/kg (Mus musculus [24]): 45.8%
- IC50 (P388/ADR [25]): 0.0022 µM
- IC50 (P388/ADR [26]): 0.09 µM
- IC50 (P388/S [27]): 0.072 µM
- Relative activity (P388/S [28]): 1.9
- IC50 (P388/ADR [29]): 0.023 µM
- Relative activity (P388/ADR [30]): 11
- IC50 (P388/S [31]): 0.0009 µM
- Relative activity (P388/S [32]): 2.4
- Survival days (Mus musculus [33]): 11.6
- Relative activity (P388/S [34]): 4.3
